According to ChEMBL document CHEMBL4431339, “1,2,3-Triazoles as Amide Bioisosteres: Discovery of a New Class of Potent HIV-1 Vif Antagonists” (J Med Chem, 2016):
Active and inactive are the calls of the source. Unless noted, no cut-off for these calls is given here.

Key:
[1] = biological target: Virion infectivity factor (Human immunodeficiency virus type 1 group M subtype B (isolate NY5)(HIV-1)) (UniProt P12504); assay: Antagonist activity against HIV-1 GFP-tagged Vif in human HEK293FT cells co-expressing HA-tagged A3G assessed as upregulation of A3G levels at 50 uM measured after 16 hrs by immunoblotting method; format: cell-based; details: Human immunodeficiency virus 1
Sequence of Virion infectivity factor (Human immunodeficiency virus type 1 group M subtype B (isolate NY5)(HIV-1)) (P12504 whole entry): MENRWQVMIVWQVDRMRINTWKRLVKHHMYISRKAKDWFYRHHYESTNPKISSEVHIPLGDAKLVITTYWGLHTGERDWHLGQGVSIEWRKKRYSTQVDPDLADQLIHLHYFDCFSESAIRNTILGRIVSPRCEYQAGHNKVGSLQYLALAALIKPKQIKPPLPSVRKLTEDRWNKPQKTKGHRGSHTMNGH
Method in brief: (§1)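 HEK293FT cells co-expressing HA-tagged A3G and either GFP-tagged Vif or Vif were incubated with or without compound (50 µM) for 16 h. Cell extracts were immunoblotted with anti-HA (A3G), anti-GFP (Vif) and anti-GAPDH antibodies. Untreated cells served as the comparison, and choline chloride was included as a negative control in the triazole series.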

[2] = biological target: Virion infectivity factor (Human immunodeficiency virus type 1 group M subtype B (isolate NY5)(HIV-1)) (UniProt P12504); assay: Antagonist activity against HIV-1 GFP-tagged Vif in human HEK293FT cells co-expressing HA-tagged A3G assessed as downregulation of Vif expression expression at 50 uM measured after 16 hrs by immunoblotting method; format: cell-based; details: Human immunodeficiency virus 1; method in brief: as §1
[3] = biological target: Virion infectivity factor (Human immunodeficiency virus type 1 group M subtype B (isolate NY5)(HIV-1)) (UniProt P12504); assay: Antagonist activity against HIV-1 Vif in human H9 cells expressing A3G assessed as inhibition of viral replication by reverse transcriptase assay relative to vehicle-treated control; format: cell-based; details: Human immunodeficiency virus 1
Method in brief: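 Antiviral activity was measured against wild-type HIV-1 in non-permissive (A3G-expressing) H9 cells and reported as IC50. RN-18 was the positive control, and cells cultured without inhibitor were the negative control. Selected compounds were tested across doses, and MTS cell viability was checked in parallel at 50 µM.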

[4] = test system: HeLa; assay: Cytotoxicity against human HeLa cells at 50 uM measured after 16 hrs by MTS assay relative to DMSO control; format: cell-based
[5] = biological target: Virion infectivity factor (Human immunodeficiency virus type 1 group M subtype B (isolate NY5)(HIV-1)) (UniProt P12504); assay: (§2) Antagonist activity against HIV-1 Vif in human MT4 cells assessed as inhibition of viral infection at 50 uM measured after 16 hrs by cell-based assay; details: Human immunodeficiency virus 1
Method in brief: (§3)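 Antiviral activity was measured against wild-type HIV-1 in permissive MT-4 cells as a Vif-specificity counter-screen. RN-18 was the positive control, and cells cultured without inhibitor were the negative control. "No activity" means no inhibition at 50 µM.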

[6] = biological target: Virion infectivity factor (Human immunodeficiency virus type 1 group M subtype B (isolate NY5)(HIV-1), UniProt P12504); assay: as §2; design: species or system Human immunodeficiency virus 1; method in brief: as §3
Sequence of Virion infectivity factor (P12504 whole entry): as above

[7] = biological target: Virion infectivity factor (Human immunodeficiency virus type 1 group M subtype B (isolate NY5)(HIV-1)) (UniProt P12504); assay: Antagonist activity against HIV-1 Vif in human MT4 cells assessed as inhibition of viral infection at 50 and 100 uM measured after 16 hrs by cell-based assay; details: Human immunodeficiency virus 1

SMILES | Activity [1] | Activity [2] | inhibition [3] | Activity [4] | Activity [5] | IC50 [6] | Activity [7]
COc1ccc(OC)c(-n2cc(-c3ccccc3Sc3ccc([N+](=O)[O-])cc3)nn2)c1 | Active | Active | Dose-dependent effect | Non-Toxic | inactive | – | –
COc1ccccc1-n1cc(-c2ccccc2Sc2ccc([N+](=O)[O-])cc2)nn1 | Active | Active | – | – | – | Not Active | –
COc1ccccc1-c1noc(-c2ccccc2Sc2ccc([N+](=O)[O-])cc2)n1 | Active | Active | – | – | – | Not Active | –
COc1ccccc1NC(=O)c1ccccc1Sc1ccc([N+](=O)[O-])cc1 | Active | Active | Dose-dependent effect | Non-Toxic | inactive | – | inactive
COc1ccccc1-n1cc(-c2ccccc2Sc2ccc(C(F)(F)F)cc2)nn1 | Active | Active | Dose-dependent effect | Non-Toxic | inactive | – | –
